system: Monocyte; assay: Inhibition of MCP1-induced chemotaxis of human monocytes; assay type: functional, cell-based
Summary of the method: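 Human monocytes loaded with Calcein-AM in Hanks' buffer with 0.01% BSA, 37 °C, 30 min, then washed and resuspended in phenol red-free RPMI 1640 with 0.01% BSA. Migration toward MCP-1 measured in disposable 96-well chemotaxis plates (5.7 mm diameter wells), 1.5 × 10⁵ cells/well.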

| IC50 | SMILES | Kb |
| --- | --- | --- |
| – | O=C(/C=C/c1ccc(Cl)c(Cl)c1)NCCCCCN1CCC(c2c[nH]c3ccc(O)cc23)CC1 | 25 nM |
| 60 nM | O=C(O)c1cc2cc(O)ccc2n1Cc1ccc(Cl)c(Cl)c1 | – |
| 60 nM | O=C(NC(=O)c1ccc2nccnc2c1)Nc1cccc(-c2ccccc2)c1 | – |

| SMILES | IC50 | Kb |
| --- | --- | --- |
| Cc1ccc2c(c1)C1(CCN(CCc3coc(-c4ccc(F)cc4)n3)CC1)OC(=O)N2 | 1000 nM | – |

target: T1, C-C chemokine receptor type 2 (Homo sapiens, UniProt P41597); assay: Displacement of [125I]MCP1 from human CCR2 expressed in CHO cells; assay type: cell-based
Summary of the method: (§1)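 Competition binding: CHO cells stably expressing human CCR2b (5 × 10⁴) incubated with ¹²⁵I-hMCP-1 (20–50 pM) plus varied unlabeled competitor, 60 min, room temperature, in 50 mM HEPES, 5 mM MgCl₂, 1 mM CaCl₂, pH 7.4. Ended by filtration through polyethyleneimine-soaked GF/B filters, washed with 25 mM HEPES pH 7.5/500 mM NaCl. Values given as IC₅₀ or % inhibition at 1 µM.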

| IC50 | Ki | SMILES |
| --- | --- | --- |
| 865 nM | – | CN(C)CCN[C@@H](C(=O)NCc1cc(C(F)(F)F)cc(C(F)(F)F)c1)c1cccs1 |
| 575 nM | – | O=C(NCc1cc(C(F)(F)F)cc(C(F)(F)F)c1)C(NCCN1CCOCC1)c1ccccc1 (centres undefined) |
| 200 nM | – | Nc1ccc(C(F)(F)F)cc1C(=O)NCC(=O)NCC1CCN(Cc2ccc(Cl)cc2)CC1 |
| 400 nM | – | O=C(NCc1cc(C(F)(F)F)cc(C(F)(F)F)c1)[C@@H](NCCN1CCCCCC1)c1ccccc1 |
| 592 nM | – | CN(C)CCNC(C(=O)NCc1cc(C(F)(F)F)cc(C(F)(F)F)c1)c1ccco1 (centres undefined) |
| 756 nM | – | CC1CCN(CCN[C@H](C(=O)NCc2cc(C(F)(F)F)cc(C(F)(F)F)c2)c2ccccc2)CC1 |
| 678 nM | – | CCN(CC)CCNC(C(=O)NCc1cc(C(F)(F)F)cc(C(F)(F)F)c1)c1ccccc1 (centres undefined) |
| 175 nM | – | O=C(NCc1cc(C(F)(F)F)cc(C(F)(F)F)c1)[C@@H](NCCN1CCCCC1)c1ccc(F)cc1 |
| 424 nM | – | CN(C)CCN[C@H](C(=O)NCc1cc(C(F)(F)F)cc(C(F)(F)F)c1)c1ccsc1 |
| 521 nM | – | O=C(NCc1cc(C(F)(F)F)cc(C(F)(F)F)c1)C(NCCN1CCCC1)c1ccccc1 (centres undefined) |
| 838 nM | – | CC1CCCCN1CCN[C@H](C(=O)NCc1cc(C(F)(F)F)cc(C(F)(F)F)c1)c1ccccc1 (some centres undefined) |
| – | 29 nM | O=C(O)c1cc2cc(O)ccc2n1Cc1ccc(Cl)c(Cl)c1 |
| 1100 nM | – | CN(C)CCNC(C(=O)NCc1cc(C(F)(F)F)cc(C(F)(F)F)c1)c1ccc(Cl)cc1 (centres undefined) |
| 1000 nM | – | CN(C)CCN[C@H](C(=O)NCc1cc(C(F)(F)F)cc(C(F)(F)F)c1)c1ccccc1 |
| 219 nM | – | O=C(NCc1cc(C(F)(F)F)cc(C(F)(F)F)c1)[C@@H](NCCN1CCCCC1)c1ccccc1 |
| 770 nM | – | CN(C)CCN[C@H](C(=O)NCc1cc(C(F)(F)F)cc(C(F)(F)F)c1)c1ccc(F)cc1 |
| 822 nM | – | O=C(NCc1cc(C(F)(F)F)cc(C(F)(F)F)c1)[C@@H](NCCN1CCC(c2ccccc2)CC1)c1ccccc1 |
| 342 nM | – | O=C(NCc1cc(C(F)(F)F)cc(C(F)(F)F)c1)C(NCCN1CCCCC1)c1ccccc1 (centres undefined) |
| 1480 nM | – | CN(C)CCNC(C(=O)NCc1cc(C(F)(F)F)cc(C(F)(F)F)c1)c1ccccc1 (centres undefined) |

| SMILES | IC50 | Ki |
| --- | --- | --- |
| Cc1ccc2c(c1)C1(CCN(CCc3coc(-c4ccc(F)cc4)n3)CC1)OC(=O)N2 | 32 nM | – |

target: Substance-P receptor (Homo sapiens, UniProt P25103); assay: Binding affinity to human NK1 receptor
Sequence (P25103 whole entry): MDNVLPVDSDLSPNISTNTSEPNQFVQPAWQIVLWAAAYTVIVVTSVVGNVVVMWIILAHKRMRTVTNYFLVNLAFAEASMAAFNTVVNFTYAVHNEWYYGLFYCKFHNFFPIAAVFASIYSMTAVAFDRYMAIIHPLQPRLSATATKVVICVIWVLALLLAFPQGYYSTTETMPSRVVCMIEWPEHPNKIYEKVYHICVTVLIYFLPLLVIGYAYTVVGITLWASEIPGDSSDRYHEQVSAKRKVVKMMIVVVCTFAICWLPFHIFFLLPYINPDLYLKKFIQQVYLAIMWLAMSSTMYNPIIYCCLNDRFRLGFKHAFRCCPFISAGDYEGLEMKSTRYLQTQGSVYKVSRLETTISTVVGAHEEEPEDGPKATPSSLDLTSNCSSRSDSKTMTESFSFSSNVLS

| IC50 | SMILES |
| --- | --- |
| 650 nM | CN(C)CCN[C@H](C(=O)NCc1cc(C(F)(F)F)cc(C(F)(F)F)c1)c1ccc(F)cc1 |

target: T1, C-C chemokine receptor type 2; assay: Displacement of [125I]MCP1 from human CCR2 expressed in CHO cells at 1 uM; assay type: cell-based; summary of the method: as §1
Target sequence in this assay (P41597 whole entry, looked up): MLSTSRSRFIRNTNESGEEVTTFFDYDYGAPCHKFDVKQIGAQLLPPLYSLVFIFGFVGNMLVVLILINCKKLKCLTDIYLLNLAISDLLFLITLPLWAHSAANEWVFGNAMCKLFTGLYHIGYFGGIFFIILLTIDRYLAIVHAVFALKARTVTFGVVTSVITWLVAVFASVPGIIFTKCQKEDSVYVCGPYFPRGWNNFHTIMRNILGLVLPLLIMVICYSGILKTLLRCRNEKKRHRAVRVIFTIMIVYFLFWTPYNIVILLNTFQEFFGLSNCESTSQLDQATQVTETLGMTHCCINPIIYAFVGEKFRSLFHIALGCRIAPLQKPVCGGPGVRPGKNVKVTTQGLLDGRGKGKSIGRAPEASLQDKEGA

| inhibition | SMILES |
| --- | --- |
| 20% | CN(C)CCN[C@H](C(=O)N(C)Cc1cc(C(F)(F)F)cc(C(F)(F)F)c1)c1ccccc1 |
| 4% | CC(=O)N(Cc1cc(C(F)(F)F)cc(C(F)(F)F)c1)C[C@@H](NCCN(C)C)c1ccccc1 |
| 1% | CN(C)CCN[C@@H](Cc1ccc(F)cc1)C(=O)NCc1cc(C(F)(F)F)cc(C(F)(F)F)c1 |
| 9% | CN(C)CCN[C@H](C(=O)NCc1cc(C(F)(F)F)cc(C(F)(F)F)c1)C1CCCCC1 |
| 0% | CC(C)CCNC(C(=O)NCc1cc(C(F)(F)F)cc(C(F)(F)F)c1)c1ccccc1 (centres undefined) |
| 5% | CN(C)CCN[C@H](C(=O)NCc1cccc(C(F)(F)F)c1)c1ccccc1 |
| 7% | CN(C)CCN[C@H](C(=O)NCc1ccc(C(F)(F)F)cc1)c1ccccc1 |
| 1% | CN(C)CCN[C@H](C(=O)NCc1ccccc1C(F)(F)F)c1ccccc1 |
| 0% | COCCNC(C(=O)NCc1cc(C(F)(F)F)cc(C(F)(F)F)c1)c1ccccc1 (centres undefined) |
| 47% | COc1ccc([C@H](NCCN(C)C)C(=O)NCc2cc(C(F)(F)F)cc(C(F)(F)F)c2)cc1 |
| 25% | CN(C)CCNC(C(=O)NCc1cc(C(F)(F)F)cc(C(F)(F)F)c1)c1ccc(Br)cc1 (centres undefined) |
| 28% | CC(NC(=O)[C@@H](NCCN(C)C)c1ccccc1)c1cc(C(F)(F)F)cc(C(F)(F)F)c1 (some centres undefined) |
| 14% | NCCNC(C(=O)NCc1cc(C(F)(F)F)cc(C(F)(F)F)c1)c1ccccc1 (centres undefined) |
| 0% | CN(C)CCN[C@H](CN(C)S(=O)(=O)c1cc(C(F)(F)F)cc(C(F)(F)F)c1)c1ccccc1 |
| 0% | CN(C)CCNCC(=O)NCc1cc(C(F)(F)F)cc(C(F)(F)F)c1 |
| 26% | O=C(NCc1cc(C(F)(F)F)cc(C(F)(F)F)c1)[C@@H](NCCCN1CCCCC1)c1ccccc1 |
| 0% | Cc1cc(C)cc(CNC(=O)[C@@H](NCCN(C)C)c2ccccc2)c1 |
| 33% | CN(C)CCNC(C(=O)NCc1cc(C(F)(F)F)cc(C(F)(F)F)c1)c1ccc(F)c(F)c1 (centres undefined) |
| 0% | CN(C)CCN[C@H](CNC(=O)c1cc(C(F)(F)F)cc(C(F)(F)F)c1)c1ccccc1 |
| 0% | CN(C)CCN[C@H](CNS(=O)(=O)c1cc(C(F)(F)F)cc(C(F)(F)F)c1)c1ccccc1 |
| 17% | CN(C)CCNC(C(=O)NCc1cc(C(F)(F)F)cc(C(F)(F)F)c1)c1cccc(Br)c1 (centres undefined) |
| 6% | CN(C)CCN[C@H](COCc1cc(C(F)(F)F)cc(C(F)(F)F)c1)c1ccccc1 |
| 8% | CN(C)CCN[C@@H](C(=O)NCc1cc(C(F)(F)F)cc(C(F)(F)F)c1)c1ccc(F)cc1 |
| 0% | CN(C)CCN[C@H](CN(Cc1cc(C(F)(F)F)cc(C(F)(F)F)c1)S(C)(=O)=O)c1ccccc1 |
